Measured values collected from several papers.
Compare with care: the assays were run in different laboratories.
Target: Tyrosine-protein kinase Srms (SRMS, Homo sapiens, UniProt Q9H3Y6)

COc1ccnn2ncc(-c3ccnc(N(C)C)n3)c12  remaining binding (binding; 1 µM): 78%
CCOCCn1cc(C(=O)Nc2ccc(-n3nc(-c4cccnc4)cc3C(F)(F)F)cn2)ccc1=O  remaining binding (cell-free assay; competition with immobilised ligand; 1 µM): 79%
COc1ncc2cc3ccccc3nc2c1C#N  remaining binding (cell-free assay; competition with immobilised ligand; 5 µM): 100%
O=C(c1ccc(Nc2ncc(Cl)c(-c3ccc(Cl)s3)n2)cc1)N1CCC(N2CCCC2)CC1  remaining binding (binding; competition with immobilised ligand; 1 µM): 98%
O=C(NS(=O)(=O)c1ccc(NCC2CCOCC2)c([N+](=O)[O-])c1)c1ccc(N2CCN(Cc3ccc(C(F)(F)F)cc3-c3ccc(Cl)cc3)CC2)cc1Oc1cnc2[nH]ccc2c1  remaining binding (cell-free assay; competition with immobilised ligand; 1 µM): 79%
CN(C)c1nccc(-c2cnn3ncccc23)n1  remaining binding (binding; 1 µM): 64%
FC(F)(F)Oc1cccc(-c2cnc3ccc(-c4ccncc4)nn23)c1  remaining binding (cell-free assay; competition with immobilised ligand; 5 µM): 65%
O=C(Nc1c[nH]nc1C(=O)NC1CCNCC1)c1cc(F)cc(F)c1  remaining binding (binding; competition with immobilised ligand; 1 µM): 84%
CS(=O)(=O)NCC[C@H](NC(=O)c1cncc2c1cnn2-c1ccc(F)cc1)c1ccnc(S(C)(=O)=O)c1  remaining binding (cell-free assay; competition with immobilised ligand; 1 µM): 83%
N[C@@H]1CCN(c2nccc(-c3cnn4ncccc34)n2)C1  remaining binding (binding; 1 µM): 100%
CN([C@@H]1CCc2c(CC(=O)O)c3ccccc3n2C1)S(=O)(=O)c1ccc(F)cc1  remaining binding (cell-free assay; competition with immobilised ligand; 1 µM): 81%
O=C(NCCCN1CCOCC1)c1ccc(Nc2nccc(-c3cc4ccccc4s3)n2)cc1  remaining binding (binding; competition with immobilised ligand; 1 µM): 100%
CN(CCCC(F)(F)F)c1nccc(-c2cnn3ncccc23)n1  remaining binding (binding; 1 µM): 100%
O=C(Nc1cccnn1)N1CC(C/C=C/c2cncc(Oc3ccc(C(F)(F)F)cn3)n2)C1  remaining binding (cell-free assay; competition with immobilised ligand; 1 µM): 67%
CN(C)c1ncc(F)c(-c2cnn3ncccc23)n1  remaining binding (binding; 1 µM): 81%
O=C(NCCCN1CCOCC1)c1ccc(Nc2ncc(Cl)c(-c3ccc(Cl)s3)n2)cc1  remaining binding (binding; competition with immobilised ligand; 1 µM): 99%
CCN1CCN(Cc2ccc(C(=O)Nc3ccc(C)c(Oc4ccc5c(c4)CC(=O)N5)c3)cc2C(F)(F)F)CC1  remaining binding (binding; competition with immobilised ligand; 1 µM): 100%
CNC(=O)[C@@H]1CC[C@@H](n2c(-c3ccc4cnccc4c3)nc3ccc(C(=O)NCc4cccc(C(N)=O)c4)cc32)C1  remaining binding (binding; competition with immobilised ligand; 1 µM): 97%
CN(C)c1nccc(-c2cnc3ncccn23)n1  remaining binding (binding; 1 µM): 63%
CC(C)(O)c1cncc(-c2nc3ccc(F)cc3n2C2CC2)c1  remaining binding (cell-free assay; competition with immobilised ligand; 1 µM): 100%
Cc1cnn2ncc(-c3ccnc(N(C)C)n3)c2c1  remaining binding (binding; 1 µM): 100%
CCC(=N\O)/C(C)=C/c1ccc(F)cc1  remaining binding (cell-free assay; competition with immobilised ligand; 1 µM): 76%
